Results on 18 compounds are retold here after ChEMBL document CHEMBL1158368, “Synthesis of novel 3-(aryl)benzothieno[2,3-c]pyran-1-ones from Sonogashira products and intramolecular cyclization: Antitumoral activity evaluation” (2009).

Holding throughout (format): functional
The subject of one experiment is CNS cell. Put plainly: Cytotoxicity against human CNS cells after 48 hrs by SRB assay. An outline of the steps:
(§1)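 Cells were seeded at 1.5 × 10⁵ cells/mL (MCF-7 and SF-268) so growth stayed exponential, attached overnight, then were exposed to compound for 48 h at 37 °C in humidified 5% CO₂. Untreated controls received DMSO vehicle at up to 0.25%. Cells were fixed in situ and stained with SRB; the bound dye was solubilized and read at 492 nm. GI₅₀ (50% inhibition of net growth) came from dose–response curves, run in duplicate.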
On the technique in general: In SRB staining, fixed cells bind dye roughly in proportion to their protein.

The test system of the next experiment is MCF7. Put plainly: Cytotoxicity against human MCF7 cells after 48 hrs by SRB assay. The settings on record: MCF7, 48 h. The procedure, abridged:
as §1

In the next experiment the test system is NCI-H460. Put plainly: Cytotoxicity against human NCI-H460 cells after 48 hrs by SRB assay. The conditions noted are these: NCI-H460, 48 h. The procedure, abridged:
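NCI-H460 cells were plated at 0.75 × 10⁴ cells/mL to keep growth exponential, left overnight to attach, and treated for 48 h at 37 °C in humidified 5% CO₂, with DMSO vehicle controls at up to 0.25%. Readout was SRB staining of in-situ-fixed cells, with solubilized dye measured at 492 nm. GI₅₀ (50% net growth inhibition) came from dose–response curves in duplicate.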

One may read the GI50 as the concentration at which growth is held to half of that of the control. Read a high GI50 as lower sensitivity of the cells. As to `O=c1oc(-c2ccccc2F)cc2c1sc1ccccc12`, the figures for the GI50 in the experiment on CNS cell, in the experiment with MCF7 and with NCI-H460 were 12.4 µM, 19.4 µM and 15.5 µM, respectively.
On the same counts, the results for `COC(=O)c1sc2ccccc2c1C#Cc1ccccc1` are 64.7 µM, 71.6 µM and 58.9 µM.
As for `COc1ccc(-c2oc(=O)c3sc4ccccc4c3c2I)cc1`, the GI50 in the experiment on CNS cell, in the experiment on MCF7 and in the experiment on NCI-H460 was above 150 µM each time.
For the compound `O=c1oc(-c2ccc(F)cc2)c(I)c2c1sc1ccccc12`, the values for the GI50 in the experiment on CNS cell, in the experiment with MCF7 and with NCI-H460 were 20.7 µM, 25.2 µM and 35.8 µM, respectively.
Turning to `O=c1oc(-c2ccc(F)cc2)cc2c1sc1ccccc12`, the GI50 in the experiment with CNS cell, in the experiment with MCF7 and in the experiment with NCI-H460 was above 25 µM throughout.
In the case of `O=c1oc(-c2ccccc2)cc2c1sc1ccccc12`, the GI50 in the experiment with CNS cell, in the experiment on MCF7 and in the experiment on NCI-H460 was above 112 µM each time.
With `COC(=O)c1sc2ccccc2c1C#Cc1ccccc1F`, the results for the 50% growth inhibitory concentration (GI50) with CNS cell, in the experiment on MCF7 and in the experiment on NCI-H460 were 25.7 µM, 40.9 µM and 30.2 µM, respectively.
For `COC(=O)c1sc2cc(OC)ccc2c1C#Cc1ccccc1F` the same measures were 7.2 µM, 11.4 µM and 10.3 µM.
`COc1ccc2c(c1)sc1c(=O)oc(-c3ccc(F)cc3)cc12`: the GI50 with CNS cell worked out at 28.9 µM; in the experiment on MCF7 it was 109 µM; in the experiment with NCI-H460, 118 µM.
For `COC(=O)c1sc2cc(OC)ccc2c1C#Cc1ccccc1` the same measures were 54.9 µM, 79.6 µM and 42.3 µM.
For `COc1ccc2c(c1)sc1c(=O)oc(-c3ccc(F)cc3)c(I)c12` the same measures were above 150 µM, above 150 µM and above 150 µM.
As to `COC(=O)c1sc2ccccc2c1C#Cc1ccc(F)cc1`, the GI50 in the experiment with CNS cell is 76.1 µM; in the experiment on MCF7 it was 60.6 µM; in the experiment on NCI-H460, 56.2 µM.
On the same counts, the results for `COc1ccc(-c2cc3c(sc4ccccc43)c(=O)o2)cc1` are above 75 µM, above 75 µM and above 75 µM.
For `COc1ccc2c(c1)sc1c(=O)oc(-c3ccccc3)cc12` the same measures were above 75 µM, above 75 µM and above 75 µM.
For `COC(=O)c1sc2ccccc2c1C#Cc1ccc(OC)cc1` the same measures were above 150 µM, 90.6 µM and 103 µM.
For `COC(=O)c1sc2cc(OC)ccc2c1C#Cc1ccc(F)cc1`, the GI50 with CNS cell was 20.9 µM; in the experiment with MCF7 it was 12.6 µM; with NCI-H460, 10.1 µM.
On the same counts, the results for `COc1ccc2c(c1)sc1c(=O)oc(-c3ccccc3F)c(I)c12` are 11.3 µM, 11.9 µM and 10.9 µM.
For `COc1cccc2c1C(=O)c1c(O)c3c(c(O)c1C2=O)C[C@@](O)(C(=O)CO)C[C@@H]3O[C@H]1C[C@H](N)[C@H](O)[C@H](C)O1` [DOXORUBICIN] the same measures were 0.094 µM, 0.0428 µM and 0.094 µM.
